Results reported in ChEMBL document CHEMBL1130594, “Thalidomide analogs and PDE4 inhibition” (Bioorg Med Chem Lett, 1998).
pIC50: −log10 of the molar value.

Assays:
[1] = biological target: T1, Phosphodiesterase 4 (Homo sapiens, UniProt P27815+Q08499+Q07343+Q08493); test: Inhibition of PDE4 enzyme from U937 cells; assay type: cell-based; settings: u-937
Summary of the method: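 Crude PDE4 from U937 cells: lysate supernatant run on Sephacryl S-200, rolipram-sensitive fractions pooled. Assay in 50 mM Tris-HCl pH 7.5, 5 mM MgCl2, 1 µM cAMP (1% 3H-cAMP), varying inhibitor, <15% substrate consumed; 30 °C, 30 min. Boiled, snake-venom treated, AG1-X8 resin, aqueous phase counted. Duplicates, % of control; IC50 by variable-slope nonlinear regression, three independent experiments.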

[2] = system: PBMC; test: (§1) Inhibition of LPS stimulated Tumor Necrosis Factor-alpha (TNF-alpha) release by human PBMC; assay type: functional, cell-based
[3] = biological target: T1, Phosphodiesterase 4; test: Inhibition of phosphodiesterase 4 from U937 cells; assay type: cell-based; settings: u-937
[4] = system: PBMC; test: Inhibition of LPS stimulated Tumor Necrosis Factor-alpha (TNF-alpha) release by human PBMC, cytotoxic at 10 and 100 uM; assay type: functional, cell-based
[5] = system: PBMC; test: as §1

Row | Structure (SMILES) | IC50 [1] | pIC50 [2] | IC50 [3] | pIC50 [4] | pIC50 [5]
1 | COC(=O)CC(c1ccc(OC)c(OC2CCCC2)c1)N1C(=O)c2ccccc2C1=O (configuration not stated) | 1700 nM | 5.80 |  |  | 
2 | COC(=O)CC(c1ccc(OC)c(OC)c1)N1C(=O)c2ccccc2C1=O (configuration not stated) | 2500 nM | 5.54 |  |  | 
3 | CCOc1cc(C(CC(=O)OC)N2C(=O)c3c(F)c(F)c(F)c(F)c3C2=O)ccc1OC (configuration not stated) |  |  | 2200 nM | 6.42 | 
4 | COc1ccc(C(CC(N)=O)N2C(=O)c3ccccc3C2=O)cc1OC1CCCC1 (configuration not stated) [CDC-801] | 1100 nM | 5.60 |  |  | 
5 | COc1ccc(C2CNC(=O)C2)cc1OC1CCCC1 (configuration not stated) [ROLIPRAM] |  |  |  |  | 6.82
6 | CCOc1cc(C(CC#N)N2C(=O)c3ccccc3C2=O)ccc1OC (configuration not stated) | 130 nM | 6.92 |  |  | 
7 | CCOc1cc(C(CC(N)=O)N2C(=O)c3ccccc3C2=O)ccc1OC (configuration not stated) | 2000 nM | 5.57 |  |  | 
8 | COC(=O)CC(c1ccc(OC)c(OC)c1)N1C(=O)c2c(F)c(F)c(F)c(F)c2C1=O (configuration not stated) |  |  | 4700 nM | 6.59 | 
9 | COc1ccc(C(CC(N)=O)N2C(=O)c3ccccc3C2=O)cc1OC (configuration not stated) | 9400 nM | 4.89 |  |  | 
10 | COc1ccc(C(CC#N)N2C(=O)c3ccccc3C2=O)cc1OC1CCCC1 (configuration not stated) | 350 nM | 5.80 |  |  | 
11 | COC(=O)CC(c1ccc(OC)c(OC2CC3CCC2C3)c1)N1C(=O)c2ccccc2C1=O (configuration not stated) | 740 nM | 5.62 |  |  | 
12 | O=C1CCC(N2C(=O)c3ccccc3C2=O)C(=O)N1 (configuration not stated) [THALIDOMIDE] | > 500000 nM | ~3.70 |  |  | 
13 | COc1ccc(C(CC#N)N2C(=O)c3ccccc3C2=O)cc1OC (configuration not stated) | 1300 nM | 5.77 |  |  | 
14 | CCOc1cc(C(CC(=O)OC)N2C(=O)c3ccccc3C2=O)ccc1OC (configuration not stated) | 230 nM | 6.15 |  |  | 
